Screening data from PubChem BioAssay.
CHRM5 PAM: human M5 muscarinic receptor positive allosteric modulators, primary screen, CHO-K1 cells, Fluo-8 calcium fluorescence; Muscarinic acetylcholine receptor M5 (Homo sapiens), P08912; CHO-K1 hM5, ACh EC20 PAM; 0% = ACh EC20, 100% = ACh EC100; activation, % at 3 µM; 360,000 tested, 0.3% active;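 active = activation above the run cutoff, the mean activation of all test compounds plus 3 SD, cut at about 18% in these data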
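Test system: CHO-K1 hM5 cells / Doses: single-point, 3 µM nominal / Times: Post-acetylcholine fluorescence recording 140 s / Technique: Fluo-8 calcium fluorescence / Measure: Max/basal fluorescence ratio as % of EC20–EC100 ACh window / Benchmarks: low control EC20 acetylcholine (0%), high control EC100 acetylcholine (100%) / Replicates: one well per compound, no replicates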
CHRM5 agonist: human M5 muscarinic receptor agonists, primary screen, CHO-K1 cells, Fluo-8 calcium fluorescence; Muscarinic acetylcholine receptor M5 (Homo sapiens), P08912; CHO-K1 hM5 cells; 0% DMSO wells, 100% maximal acetylcholine response; activation, % at 3 µM; 360,000 tested, 0.19% active; AID 624037, 2012;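 active = activation above the run's mean over test compounds plus 3 SD, cut at about 23% in these data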;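 also: signal is peak over basal fluorescence ratio across the kinetic read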
M1 PAM: human M1 muscarinic receptor positive allosteric modulators, primary screen, CHO-K1 cells, Fluo-8 calcium fluorescence, 1536-well; AID 588819, 2011; CHO-K1 hM1, ACh EC20; 0% = ACh EC20, 100% = maximal ACh; 360,000 tested, 0.088% active; activation, % at 3 µM; Muscarinic acetylcholine receptor M1 (Homo sapiens), P11229; in the data active = activation above about 19%, passing the limit was not always enough
Target sequence (P11229 whole entry, looked up): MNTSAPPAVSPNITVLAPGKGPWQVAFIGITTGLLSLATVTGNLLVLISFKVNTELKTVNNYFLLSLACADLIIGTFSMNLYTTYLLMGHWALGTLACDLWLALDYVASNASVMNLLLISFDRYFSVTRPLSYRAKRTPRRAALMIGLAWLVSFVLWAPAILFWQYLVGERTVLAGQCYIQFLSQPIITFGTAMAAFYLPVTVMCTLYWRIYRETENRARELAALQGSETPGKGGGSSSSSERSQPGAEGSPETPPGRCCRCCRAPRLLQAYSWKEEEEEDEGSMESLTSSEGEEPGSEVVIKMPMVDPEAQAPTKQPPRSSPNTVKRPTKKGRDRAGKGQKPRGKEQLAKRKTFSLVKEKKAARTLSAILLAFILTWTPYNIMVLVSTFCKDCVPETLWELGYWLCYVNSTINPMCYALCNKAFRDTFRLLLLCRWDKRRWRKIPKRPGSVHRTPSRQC
M5 antag: human M5 muscarinic receptor antagonists, primary screen, CHO cells, Fluo-8 calcium fluorescence | Muscarinic acetylcholine receptor M5 (Homo sapiens), P08912 | 360,000 tested, 0.59% active | inhibition, % at 3 µM | CHO-hM5 cells, ACh EC80;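 active = inhibition above a per-plate cutoff, the mean of that plate's test compounds plus 3 SD, cut at about 27% in these data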;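 also: 0% = acetylcholine EC80 with DMSO and 100% = DMSO without agonist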
M1 ag: human M1 muscarinic receptor agonists, primary screen, Fluo-8 calcium fluorescence, CHO-K1 cells, HTS; CHO-K1 hM1, agonist mode; 0% DMSO, 100% acetylcholine EC100; Muscarinic acetylcholine receptor M1 (Homo sapiens), P11229; 360,000 tested, 0.33% active; activation, % at 3 µM;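 active = activation above the run's mean compound activation plus 3 SD, cut at about 16% in these data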;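 also: peak over basal fluorescence ratio within a 140 s kinetic read after compound addition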
M1 antag: human M1 muscarinic receptor antagonists, primary screen, CHO-K1 cells, Fluo-8 calcium fluorescence, 1536-well; CHO-K1 hM1, ACh EC80 antagonist; 360,000 tested, 1.3% active; inhibition, % at 3 µM; AID 588852, 2011;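 active = percent inhibition above its own plate's cutoff, namely the mean of that plate's compound wells plus 3 SD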;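 also: peak over basal fluorescence ratio during 140 s after agonist addition; 0% = ACh EC80 plus DMSO and 100% = DMSO alone without agonist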
* = called active by the depositor; x = no result shown. Rows were chosen to be rich in hits. Some 2% of all compounds tested hit in one or more screens of this group.

SMILES	CHRM5 PAM	CHRM5 agonist	M1 PAM	M5 antag	M1 ag	M1 antag
Cc1c(C(=O)NCc2ccccc2C(F)(F)F)sc(=O)n1Cc1ccc2c(c1)OCO2	-2.7	3.2	-2.1	4.6	-2.0	0.7
CC(CCCN1CCCC1)Nc1ccnc2cc(Cl)ccc12 (stereo not given)	-5.0	-9.2	-30.9	13.6	-9.3	57.6*
CC1(C)CC(NC(=O)c2cc(S(=O)(=O)N3CCOCC3)c(Cl)cc2Cl)CC(C)(C)N1	5.1	2.6	30.6*	-9.8	0.6	-25.4
O=C1C(Cl)=C(NC2CCCCC2)C(=O)N1Cc1ccccc1	3.8	0.2	12.7	3.1	-10.3	-6.7
COC(=O)c1ccc(Cn2c(C)c(C(=O)NCc3cccc(C(F)(F)F)c3)sc2=O)o1	-7.1	4.2	2.1	-1.3	-4.2	-8.2
Cn1c(=O)[nH]c(=O)c2c1nc(N1CCN(Cc3ccccc3)CC1)n2CCSc1ncccn1	-18.7	3.3	-13.6	23.1	-5.4	33.0*
CN(C)CCCN(Cc1ccccc1)C(=S)Nc1ccc(F)c(Cl)c1	-13.3	-11.2	-21.4	10.9	-6.7	38.3*
Cc1cccn2c(=O)c(/C=C(\C#N)C(=O)NCc3ccco3)c(N3CCCC(C)C3)nc12 (stereo not given)	-4.7	0.0	0.8	6.8	-7.5	-5.5
O=C(Nc1ccc2c(c1)OCO2)c1csc([C@@H]2C[C@H](O)[C@@H](CO)O2)n1	-2.6	-0.3	-2.9	9.2	-0.9	9.1
CCOc1ccc(NC(=O)CN2C(=O)S/C(=C/c3cccn3C)C2=O)cc1	-16.0	-3.6	2.4	27.9*	-1.1	-6.7
O=C(NCCN1CCC(n2c(=O)[nH]c3ccccc32)CC1)c1ccc(C(F)(F)F)cc1C(F)(F)F	-19.0	3.9	x	18.6	x	x
O=C(CCc1nc2ccccc2c(=O)[nH]1)NCCN1C(=O)S/C(=C\c2ccc(Cl)cc2Cl)C1=O	-0.5	3.7	-11.2	0.8	-0.4	26.1*
COC(=O)c1ccc(CN2CCC(Oc3cccc(C(=O)N4CCCC4)c3)CC2)cc1	-16.1	-6.8	-20.9	80.4*	-0.6	94.4*
c1ccc(CNc2ncnc3c2oc2ccccc23)nc1	-3.9	1.4	7.9	-0.3	-4.8	-7.8
CC(Oc1ccc(Br)cc1)C(=O)Nc1ccc(S(=O)(=O)N(C)C2CCN(C)CC2)cc1 (stereo not given)	-14.4	61.9*	-19.4	25.6	54.9*	67.0*
COc1ccc(S(=O)(=O)NCC2CCCO2)c(Cl)c1Cl (stereo not given)	-0.4	-7.7	17.2	10.1	-0.6	-16.2
COc1ccccc1CNc1ncnc2sccc12	-13.1	5.2	-0.5	27.3*	0.9	23.3
Cc1cc(C)nc(/N=C(\N)N2CCCCCC2)n1	-0.2	-6.4	-23.5	4.8	-12.5	29.9*
COc1ccc(S(=O)(=O)N2CCN(c3nc(C)cc(C)n3)CC2)cc1	1.8	-8.2	3.5	0.3	-5.7	-10.8
CCOc1ccccc1CN1CCCC(C(=O)Nc2cccc(-n3cccn3)c2)C1 (stereo not given)	-7.5	-8.9	-22.4	2.6	-1.9	71.0*
Cc1ccccc1Oc1ccc2c(c1)[C@@H]1C[C@H](N(C)C(=O)Nc3cc(Cl)cc(Cl)c3)[C@H]([C@H](C)O)C(=O)N1CC2	3.8	1.4	9.6	-7.9	-1.2	-6.6
CN(C)CC/C=C1\c2ccccc2COc2ccccc21	-18.5	-1.3	x	97.8*	x	x
CSC(=S)NN=C(C)c1cccc(C)n1	-14.1	2.6	6.5	6.0	-2.4	-20.4
O=C1C(=C2CCCCC2)SC(=S)N1Cc1ccco1	1.9	-9.5	-19.9	-1.3	-6.2	28.5*
COc1ccc2ccccc2c1/C=N/N1C(=O)CSC1=S	-0.8	-5.1	1.1	5.4	-4.4	0.3
SMILES	CHRM5 PAM	CHRM5 agonist	M1 PAM	M5 antag	M1 ag	M1 antag
O=C(NNC(=O)C1CC(=O)N(Cc2ccccc2)C1)c1ccc(Br)cc1 (stereo not given)	-7.2	-4.9	-6.4	29.1*	-1.4	14.2
O=C1c2ccccc2C(=O)N1CC(=O)N1c2ccccc2Sc2ccc(C(F)(F)F)cc21	7.4	0.2	2.0	0.7	-0.9	1.4
Cc1nc2nc(SCC(=O)NCCCN3CCCCC3)nn2c(C)c1Cc1ccccc1	-3.8	-6.0	-18.0	13.6	-11.2	13.7
O=[N+]([O-])c1ccccc1/C=C/CN1CCCCC1CO (stereo not given)	2.5	-26.4	-11.8	-6.2	-6.9	9.2
CCN(CC)C(=O)c1cccc(-c2csc(C(C)(O)c3ccc(OC)cc3)n2)c1 (stereo not given)	-18.4	8.7	-28.0	16.8	6.1	46.4*
COc1ccc(C(C(=O)Nc2ccc3c(c2)OCCO3)n2c(=O)c(-c3ccco3)nc3ccccc32)cc1 (stereo not given)	-3.0	0.7	x	6.2	x	x
O=C(C[n+]1cc(-c2ccccc2)n2c1CCC2)N1c2ccccc2Sc2ccccc21	-18.8	-10.1	-26.4	51.9*	-8.0	98.7*
CC(C)C(C(=O)N1CCN(Cc2ccccc2)CC1)c1ccccc1 (stereo not given)	-11.7	-5.6	-28.3	17.9	-7.7	89.0*
O=C(NCc1ccccc1)c1ccc(CS(=O)(=O)c2ccccc2)o1	21.9*	-1.1	7.3	-12.1	0.4	-1.0
CNS(=O)(=O)c1cc(NC(=O)CCNC(=O)c2ccco2)ccc1C	0.9	-2.5	11.1	27.5*	-4.2	-13.7
O=C1CC(=C(c2ccccc2)c2ccccc2)C(=O)N1CCN1CCN(c2cccc(Cl)c2)CC1	-1.0	-1.3	-1.0	-1.9	-4.5	6.6
CCS(=O)(=O)N1CCN(CC2CC3C=CC2C3)CC1 (stereo not given)	-0.3	-0.5	1.7	1.5	7.5	6.4
Cc1sc2ncnc(N3CCCCC3)c2c1C	-5.9	3.6	6.2	-0.1	-1.0	-6.8
CCn1cc(CN2CCC(C(=O)Nc3ccc(Oc4ccccc4F)cc3)CC2)cn1	0.2	-0.4	-3.2	-0.4	-5.4	-11.5
COc1ccc(C)cc1N1CC(C(=O)Nc2cccc(C(=O)NC3CC3)c2)CC1=O (stereo not given)	-0.7	-2.2	2.8	-0.1	-4.0	-12.2
Cc1ccc(NC(=O)C2(C)CCN2C(=O)Cc2ccc(-c3ccccc3)cc2)cc1 (stereo not given)	-7.7	4.5	-14.9	22.4	19.2*	19.8
CC(C)CCC1CC(CSC(=N)N)OC1=O (stereo not given)	21.0*	-16.8	10.1	-2.2	-3.8	-6.7
